Results gathered from unrelated publications.
Protocols differ between the studies behind these lines.
ABL1 H396P phosphorylated: Tyrosine-protein kinase ABL1, phosphorylated (ABL1, Homo sapiens, UniProt P00519, H396P)
ABL1 E255K: Tyrosine-protein kinase ABL1 (ABL1, Homo sapiens, UniProt P00519, E255K)

Compound | target | observed | mode | method | concentration | measurement | value
CO[C@@H](C)c1c(Nc2ccc([C@H](N(C)C(=O)C3CCS(=O)(=O)CC3)C(F)(F)F)cc2)cnc2cc(Cl)nn12 | ABL1 H396P phosphorylated | cell-free assay |  | competition with immobilised ligand | 1 µM | remaining binding | 100%
CCCOc1ccc(OC)c(F)c1C(=O)c1ccc(C(=O)N[C@@H]2CNC[C@H]2NC(=O)c2ccc3[nH]ncc3c2)cc1 | Tyrosine-protein kinase ABL1 (ABL1, Homo sapiens, UniProt P00519, T315I) | enzyme activity | inhibitor |  | 10 µM | remaining activity | 85%
N#Cc1ccc(Nc2ccc3[nH]c(=O)[nH]c3c2)c(Cl)c1 | ABL1 H396P phosphorylated | cell-free assay |  | competition with immobilised ligand | 1 µM | remaining binding | 95%
Cc1cnc(NC2CCOCC2)nc1-n1cnc(C(=O)NC(CN)c2cc(F)cc(Cl)c2)c1 (stereo not drawn) | Tyrosine-protein kinase ABL1 (ABL1, Homo sapiens, UniProt P00519, M351T) | enzyme activity | inhibitor | radiometric | 1 µM | remaining activity | 95%
Nc1ncnc2occ(-c3ccc(NC(=O)Nc4cc(C(F)(F)F)ccc4F)cc3)c12 | Tyrosine-protein kinase ABL1, phosphorylated (ABL1, Homo sapiens, UniProt P00519, F317L) | cell-free assay | inhibitor |  | 20 µM | remaining signal | 9.2%
COCCOc1nc(-c2ccc(Cl)nc2)nc2c1CN(C(=O)c1ncn3ccccc13)CC2 | Tyrosine-protein kinase ABL1, phosphorylated (ABL1, Homo sapiens, UniProt P00519, T315I) | cell-free assay |  | competition with immobilised ligand | 0.1 µM | remaining binding | 100%
Cc1cc(NC(=O)c2cccc3cc(-c4cccc5[nH]nc(N)c45)ccc23)ccc1F | Tyrosine-protein kinase ABL1 (ABL1, Homo sapiens, UniProt P00519) | enzyme activity | inhibitor |  | 0.1 µM | activity vs control | 85%
COc1cc(-c2cc(-c3ccc(N4CCNCC4)cc3)cnc2N)cc(OC)c1OC | ABL1 E255K | enzyme activity | inhibitor |  | 0.1 µM | inhibition | 74%
N[C@H]1CCN(c2nccc(-c3cnn4ncccc34)n2)C1 | ABL1 E255K | binding |  |  | 1 µM | remaining binding | 98%
